# In ChEMBL document CHEMBL1629526, “4-[1-(Substituted aryl/alkyl carbonyl)-benzoimidazol-2-yl]-benzenesulfonic acids: synthesis, antimicrobial activity, QSAR studies, and antiviral evaluation” (Eur J Med Chem, 2010):
# What was measured:
# [1] = test system: Vesicular stomatitis virus; experiment: Antiviral activity against Vesicular stomatitis virus infected in human HeLa cells assessed as inhibition of virus induced cytopathicity by visual scoring of CPE; assay type: functional, organism-based
# Aspergillus niger = experiment: Antimicrobial activity against Aspergillus niger after 7 days by tube dilution method; assay type: functional; conditions: 168 h
# Influenza B virus [2] = experiment: Antiviral activity against Influenza B virus infected in MDCK cells assessed as inhibition of virus induced cytopathicity after 2 to 4 days by MTS assay; assay type: functional, organism-based
# [3] = Cytotoxicity against cat CRFK cells assessed as cell viability by MTS assay; assay type: cell-based, Felis catus; conditions: crfk
# In short: (§1)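 Uninfected cultures were run in parallel with the antiviral assays. Viability was read by colorimetric formazan MTS assay.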
# Influenza A virus [4] = experiment: Antiviral activity against Influenza A H3N2 virus subtype infected in MDCK cells assessed as inhibition of virus induced cytopathicity after 2 to 4 days by MTS assay; assay type: functional, organism-based
# Staphylococcus aureus = experiment: Antimicrobial activity against Staphylococcus aureus after 24 hrs by tube dilution method; assay type: functional
# [5] = Cytotoxicity against human HeLa cells assessed as altered cell morphology; assay type: cell-based
# In short: (§2)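 Uninfected cell cultures run alongside the antiviral assays, exposed to serial compound dilutions and incubated at 37 °C for 2–4 days. Toxicity was scored microscopically and reported as the minimum cytotoxic concentration (MCC), the lowest concentration causing a detectable change in normal cell morphology.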
# Human alphaherpesvirus 1 [6] = experiment: Antiviral activity against thymidine kinase deficient acyclovir-resistant Herpes simplex virus 1 KOS infected in HEL cells assessed as inhibition of virus induced cytopathicity after 2 to 4 days by MTS assay; assay type: functional, organism-based; conditions: Human alphaherpesvirus 1, KOS
# [7] = test system: Respiratory syncytial virus; experiment: Antiviral activity against Respiratory syncytial virus infected in human HeLa cells assessed as inhibition of virus induced cytopathicity by visual scoring of CPE; assay type: functional, organism-based
# Coxsackievirus B4 [8] = experiment: Antiviral activity against coxsackievirus B4 infected in human HeLa cells assessed as inhibition of virus induced cytopathicity by visual scoring of CPE; assay type: functional, organism-based; conditions: Enterovirus B
# Vaccinia virus = experiment: Antiviral activity against Vaccinia virus infected in HEL cells assessed as inhibition of virus induced cytopathicity after 2 to 4 days by MTS assay; assay type: functional, organism-based; conditions: Orthopoxvirus vaccinia
# Candida albicans = experiment: Antimicrobial activity against Candida albicans after 48 hrs by tube dilution method; assay type: functional
# Human alphaherpesvirus 1 [9] = experiment: Antiviral activity against Herpes simplex virus 1 KOS infected in HEL cells assessed as inhibition of virus induced cytopathicity after 2 to 4 days by MTS assay; assay type: functional, organism-based; conditions: Human alphaherpesvirus 1, KOS
# [10] = Cytotoxicity against MDCK cells assessed as altered cell morphology; assay type: cell-based, Canis lupus familiaris; conditions: dog; in short: as §2
# Bacillus subtilis = experiment: Antimicrobial activity against Bacillus subtilis after 24 hrs by tube dilution method; assay type: functional
# In short: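 Serial dilutions in double-strength nutrient broth (I.P.) with ciprofloxacin as reference, tube dilution, incubated 37 °C for 24 h. MIC is the lowest concentration that inhibited growth.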
# Coxsackievirus B4 [11] = experiment: Antiviral activity against Coxsackie virus B4 infected in african green monkey Vero cells assessed as inhibition of virus induced cytopathicity after 2 to 4 days by MTS assay; assay type: functional, organism-based; conditions: Enterovirus B
# Influenza A virus [12] = experiment: Antiviral activity against Influenza A H3N2 virus subtype infected in MDCK cells assessed as inhibition of virus induced cytopathicity by visual scoring of CPE; assay type: functional, organism-based
# Escherichia coli = experiment: Antimicrobial activity against Escherichia coli after 24 hrs by tube dilution method; assay type: functional
# Sindbis virus = experiment: Antiviral activity against Sindbis virus infected in african green monkey Vero cells assessed as inhibition of virus induced cytopathicity after 2 to 4 days by MTS assay; assay type: functional, organism-based
# Coxsackievirus B4 [13] = experiment: Antiviral activity against coxsackievirus B4 infected in human HeLa cells assessed as inhibition of virus induced cytopathicity after 2 to 4 days by MTS assay; assay type: functional, organism-based; conditions: Enterovirus B
# MDCK = experiment: Cytotoxicity against MDCK cells assessed as cell viability by MTS assay; assay type: cell-based, Canis lupus familiaris; conditions: dog, mdck; in short: as §1
# [14] = test system: Mammalian orthoreovirus 1; experiment: Antiviral activity against Reovirus 1 virus infected in african green monkey Vero cells assessed as inhibition of virus induced cytopathicity after 2 to 4 days by MTS assay; assay type: functional, organism-based; conditions: Mammalian orthoreovirus 1, Vero
# HeLa = experiment: Cytotoxicity against human HeLa cells assessed as cell viability by MTS assay; assay type: cell-based; conditions: hela; in short: as §1
# [15] = test system: Vesicular stomatitis virus; experiment: Antiviral activity against Vesicular stomatitis virus infected in human HeLa cells assessed as inhibition of virus induced cytopathicity after 2 to 4 days by MTS assay; assay type: functional, organism-based
# Influenza B virus [16] = experiment: Antiviral activity against Influenza B virus infected in MDCK cells assessed as inhibition of virus induced cytopathicity by visual scoring of CPE; assay type: functional, organism-based
# [17] = test system: Vesicular stomatitis virus; experiment: Antiviral activity against Vesicular stomatitis virus infected in HEL cells assessed as inhibition of virus induced cytopathicity after 2 to 4 days by MTS assay; assay type: functional, organism-based
# Human alphaherpesvirus 2 = experiment: Antiviral activity against Herpes simplex virus 2 G infected in HEL cells assessed as inhibition of virus induced cytopathicity after 2 to 4 days by MTS assay; assay type: functional, organism-based; conditions: Human alphaherpesvirus 2, strain G
# Punta Toro virus = experiment: Antiviral activity against Punta Toro virus infected in african green monkey Vero cells assessed as inhibition of virus induced cytopathicity after 2 to 4 days by MTS assay; assay type: functional, organism-based
# [18] = test system: Respiratory syncytial virus; experiment: Antiviral activity against Respiratory syncytial virus infected in human HeLa cells assessed as inhibition of virus induced cytopathicity after 2 to 4 days by MTS assay; assay type: functional, organism-based
# Felid alphaherpesvirus 1 = experiment: Antiviral activity against Feline herpesvirus 1 infected in cat CRFK cells assessed as inhibition of virus induced cytopathicity after 2 to 4 days by MTS assay; assay type: functional, organism-based; conditions: Felid alphaherpesvirus 1, CRFK
# [19] = Cytotoxicity against african green monkey Vero cells assessed as altered cell morphology; assay type: cell-based; conditions: chlorocebus sabaeus; in short: as §2
# [20] = Cytotoxicity against human HEL cells assessed as altered cell morphology; assay type: cell-based; in short: as §2
# Feline coronavirus = experiment: Antiviral activity against Feline coronavirus infected in cat CRFK cells assessed as inhibition of virus induced cytopathicity after 2 to 4 days by MTS assay; assay type: functional, organism-based; conditions: Alphacoronavirus 1, CRFK
# Human respirovirus 3 = experiment: Antiviral activity against parainfluenza-3 virus infected in african green monkey Vero cells assessed as inhibition of virus induced cytopathicity after 2 to 4 days by MTS assay; assay type: functional, organism-based; conditions: Human respirovirus 3, Vero
SMILES,EC50 [1] [mg/L],MFC (Aspergillus niger) [mg/L],EC50 (Influenza B virus [2]) [mg/L],CC50 [3] [mg/L],EC50 (Influenza A virus [4]) [mg/L],MBC (Staphylococcus aureus) [mg/L],MCC [5] [µg/mL],EC50 (Human alphaherpesvirus 1 [6]) [mg/L],EC50 [7] [mg/L],EC50 (Coxsackievirus B4 [8]) [mg/L],EC50 (Vaccinia virus) [mg/L],MFC (Candida albicans) [mg/L],EC50 (Human alphaherpesvirus 1 [9]) [mg/L],MCC [10] [µg/mL],MBC (Bacillus subtilis) [mg/L],EC50 (Coxsackievirus B4 [11]) [mg/L],EC50 (Influenza A virus [12]) [mg/L],MBC (Escherichia coli) [mg/L],EC50 (Sindbis virus) [mg/L],EC50 (Coxsackievirus B4 [13]) [mg/L],also measured
C/C=C/C(=O)n1c(-c2ccc(S(=O)(=O)O)cc2)nc2ccccc21,> 100,> 50,> 100,> 100,> 100,12.5,> 100,> 100,> 100,> 100,> 100,> 50,> 100,> 100,50,> 100,> 100,12.5,> 100,> 100,CC50 (MDCK): > 100 mg/L; EC50 [14]: > 100 mg/L; CC50 (HeLa): > 100 mg/L; EC50 [15]: > 100 mg/L; EC50 (Influenza B virus [16]): > 100 mg/L; EC50 [17]: > 100 mg/L; EC50 (Human alphaherpesvirus 2): > 100 mg/L; EC50 (Punta Toro virus): > 100 mg/L; EC50 [18]: > 100 mg/L; EC50 (Felid alphaherpesvirus 1): > 100 mg/L; MCC [19]: > 100 µg/mL; MCC [20]: > 100 µg/mL; EC50 (Feline coronavirus): > 100 mg/L; EC50 (Human respirovirus 3): > 100 mg/L
CCCCC(=O)n1c(-c2ccc(S(=O)(=O)O)cc2)nc2ccccc21,> 100,> 50,> 100,> 100,> 100,6.25,> 100,> 100,> 100,> 100,> 100,12.5,> 100,> 100,6.25,> 100,> 100,6.25,> 100,> 100,CC50 (MDCK): > 100 mg/L; EC50 [14]: > 100 mg/L; CC50 (HeLa): > 100 mg/L; EC50 [15]: > 100 mg/L; EC50 (Influenza B virus [16]): > 100 mg/L; EC50 [17]: > 100 mg/L; EC50 (Human alphaherpesvirus 2): > 100 mg/L; EC50 (Punta Toro virus): > 100 mg/L; EC50 [18]: > 100 mg/L; EC50 (Felid alphaherpesvirus 1): > 100 mg/L; MCC [19]: > 100 µg/mL; MCC [20]: > 100 µg/mL; EC50 (Feline coronavirus): > 100 mg/L; EC50 (Human respirovirus 3): > 100 mg/L
